Laboratory results from ChEMBL document CHEMBL1629577, “Activity of T-705 in a hamster model of yellow fever virus infection in comparison with that of a chemically related compound, T-1106” (Antimicrob Agents Chemother, 2009).
The source made the active and inactive calls. No cut-off for these calls is given here.

How the values were obtained:
Yellow fever virus [1] = experiment: Antiviral activity against 10^2 CCID50 Yellow fever virus Jimenez infected in syrian golden hamster assessed as serum survival of animal at 200 mg/kg/day, po administered twice daily for 8 days started 4 hrs prior to viral infection; type: functional, organism-based
Yellow fever virus [2] = experiment: Antiviral activity against 10^2 CCID50 Yellow fever virus Jimenez infected in syrian golden hamster assessed as serum AST level at 400 mg/kg/day, po administered daily for days started 2 day post viral challenge; type: functional
Yellow fever virus [3] = experiment: Antiviral activity against 10^2 CCID50 Yellow fever virus Jimenez infected in syrian golden hamster assessed as mean day of death […] at 400 mg/kg/day, po administered twice daily for 8 days started 2 day post infection; type: functional
Yellow fever virus [4] = experiment: Antiviral activity against 10^2 CCID50 Yellow fever virus Jimenez infected in syrian golden hamster assessed as serum AST level in non surviving animals at 400 mg/kg/day, po administered 5 days post viral infection; type: functional
Yellow fever virus [5] = experiment: Antiviral activity against 10^2 CCID50 Yellow fever virus Jimenez infected in syrian golden hamster assessed as serum ALT level at 400 mg/kg/day, po administered daily for days started 1 day post viral challenge; type: functional
Yellow fever virus [6] = experiment: Antiviral activity against 10^2 CCID50 Yellow fever virus Jimenez infected in syrian golden hamster assessed as serum ALT level in surviving animals at 400 mg/kg/day, po administered 4 days post viral infection; type: functional
Yellow fever virus [7] = experiment: Antiviral activity against 10^2 CCID50 Yellow fever virus Jimenez infected in syrian golden hamster assessed as mean day of death […] at 200 mg/kg/day, po administered twice daily for 8 days started 4 hrs prior to viral infection relative to control; type: functional
Yellow fever virus [8] = experiment: Antiviral activity against 10^2 CCID50 Yellow fever virus Jimenez infected in syrian golden hamster assessed as reduction in viral titer in liver at 200 mg/kg/day administered twice daily for 8 days started 6 days post infection by quantitative RT-PCR analysis; type: functional, organism-based
Yellow fever virus [9] = experiment: Antiviral activity against 10^2 CCID50 Yellow fever virus Jimenez infected in syrian golden hamster assessed as serum AST level at 400 mg/kg/day, po administered twice daily for 8 days started 4 hrs prior to viral infection; type: functional, organism-based
Yellow fever virus [10] = experiment: Antiviral activity against Yellow fever virus 17D infected in African green monkey Vero cells assessed as time required for inhibition of viral replication at 6400 uM up to 12 hrs post-viral infection; type: functional, cell-based
Yellow fever virus [11] = experiment: Antiviral activity against 10^2 CCID50 Yellow fever virus Jimenez infected in syrian golden hamster assessed as serum ALT level at 400 mg/kg/day, po administered twice daily for 8 days started 4 hrs prior to viral infection; type: functional
Yellow fever virus [12] = experiment: Antiviral activity against 10^2 CCID50 Yellow fever virus Jimenez infected in syrian golden hamster assessed as serum ALT level in surviving animals at 400 mg/kg/day, po administered 5 days post viral infection; type: functional
Yellow fever virus [13] = experiment: Antiviral activity against Yellow fever virus 17D infected in African green monkey Vero cells assessed as reduction in virus yield; type: functional
Procedure, shortened: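 Virus yield reduction in Vero cells infected with YFV 17D after compound exposure, with progeny virus titred by CCID50. The EC90 was averaged over separate experiments.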

Yellow fever virus [14] = experiment: Antiviral activity against 10^2 CCID50 Yellow fever virus Jimenez infected in syrian golden hamster assessed as serum AST level at 400 mg/kg/day, po administered daily for days started 4 day post viral challenge; type: functional

## NC(=O)c1nc(F)cnc1O [FAVIPIRAVIR]
Yellow fever virus [1]
  Activity: Active
Yellow fever virus [2]
  Activity: 75 IU/L
Yellow fever virus [3]
  Time: >21 days
Yellow fever virus [4]
  Activity: 285 IU/L
Yellow fever virus [5]
  Activity: 80 IU/L
Yellow fever virus [6]
  Activity: 77 IU/L
Yellow fever virus [7]
  Time: >21 days
Yellow fever virus [8]
  Activity: Active
Yellow fever virus [9]
  Activity: inactive
Yellow fever virus [10]
  Activity: Active
Yellow fever virus [11]
  Activity: 63 IU/L
Yellow fever virus [12]
  Activity: 64 IU/L
Yellow fever virus [13]
  EC90: 330 µM
Yellow fever virus [14]
  Activity: 131 IU/L
